Experimental data published in ChEMBL document CHEMBL3526046, “The role of aldehyde oxidase and xanthine oxidase in the biotransformation of a novel negative allosteric modulator of metabotropic glutamate receptor subtype 5” (Drug Metab Dispos, 2012).
Values belong to the molecule of their own block, whether it stands above or below them.

Tests used:
[1] = Drug level in human hepatic S9 fraction treated with 25 uM VU0409106 by LC-UV-MS analysis; assay type: ADME, tissue-based, Liver
Procedure, shortened: (§1)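 Hepatic S9 (5 mg/ml) in 0.1 M potassium phosphate pH 7.4 with 3 mM MgCl2 and 25 µM substrate, 37°C, 1 h under ambient oxygen; NADPH (2 mM) added in select runs. Reactions started by adding substrate. Protein precipitated with 2 volumes MeCN and the supernatant dried under nitrogen, reconstituted in 85:15 10 mM ammonium formate (pH 4.1)-MeCN, then analysed by LC-MS.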

[2] = Drug level in cynomolgus monkey hepatic S9 fraction treated with 25 uM VU0409106 by LC-UV-MS analysis; assay type: ADME, tissue-based, Macaca fascicularis, Liver; procedure, shortened: as §1
[3] = system: Plasma; assay: Retention time in Sprague-Dawley rat plasma treated with 56.6 mg/kg, ip VU0409106 single dose; assay type: ADME, organism-based; set-up: dose 56.6 mg/kg, route intraperitoneal; conditions: in vivo
Procedure, shortened: (§2)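 Male Sprague-Dawley rats given a single intraperitoneal dose of 56.6 mg/kg. Plasma extracted with 2 volumes acetonitrile and centrifuged; metabolites profiled by LC-MS/MS.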

[4] = system: Hepatocyte; assay: Drug level in Sprague-Dawley rat cryopreserved hepatocytes treated with 25 uM VU0409106 by LC-UV-MS analysis; assay type: ADME, cell-based
[5] = Drug level in human hepatic S9 fraction treated with 25 uM VU0409106 by LC-MS/MS analysis in presence of 100 uM raloxifene aldehyde oxidase inhibitor; assay type: ADME, tissue-based, Liver; procedure, shortened: as §1
[6] = Drug level in beagle dog hepatic S9 fraction treated with 25 uM VU0409106 by LC-MS/MS analysis; assay type: ADME, tissue-based, Canis lupus familiaris, Liver; procedure, shortened: as §1
[7] = Drug level in Sprague-Dawley rat hepatic S9 fraction treated with 25 uM VU0409106 by LC-MS/MS analysis in presence of 100 uM allopurinol xanthine oxidase inhibitor; assay type: ADME, tissue-based, Liver; procedure, shortened: as §1
[8] = Drug level in human hepatic S9 fraction treated with 25 uM VU0409106 by LC-MS/MS analysis in presence of 100 uM hydralazine aldehyde oxidase inhibitor; assay type: ADME, tissue-based, Liver; procedure, shortened: as §1
[9] = system: Plasma; assay: Drug level in Sprague-Dawley rat plasma treated with 56.6 mg/kg, ip VU0409106 single dose by LC-MS/MS analysis; assay type: ADME, organism-based; set-up: dose 56.6 mg/kg, route intraperitoneal; conditions: in vivo; procedure, shortened: as §2
[10] = Drug level in Sprague-Dawley rat hepatic S9 fraction treated with 25 uM VU0409106 by LC-MS/MS analysis in presence of 100 uM hydralazine aldehyde oxidase inhibitor; assay type: ADME, tissue-based, Liver; procedure, shortened: as §1
[11] = Drug level in Sprague-Dawley rat hepatic S9 fraction treated with 25 uM VU0409106 by LC-UV-MS analysis; assay type: ADME, tissue-based, Liver; procedure, shortened: as §1
[12] = Drug metabolism in human hepatic S9 fraction assessed as 3-(2,4-dioxo-1,2,3,4-tetrahydropyrimidin-5-yloxy)-5-fluoro-N-(thiazol-2-yl)benzamide at 1 uM by LC-MS/MS analysis; assay type: ADME, Liver; conditions: s9, 1 µM
[13] = Intrinsic clearance in cynomolgus monkey hepatic S9 fraction at 1 uM in presence of NADPH; assay type: ADME, tissue-based, Macaca fascicularis, Liver
Procedure, shortened: (§3)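 Substrate depletion at 1 µM in 0.1 M potassium phosphate pH 7.4, S9 2.5 mg/ml or cytosol 1 mg/ml, ± NADPH 1 mM, 37°C. Sampled at 0, 3, 7, 15, 25 and 45 min, quenched in cold MeCN with internal standard, analysed by LC-MS/MS in triplicate. CLint scaled using 120.7 mg S9 or 80.7 mg cytosol protein.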

[14] = Intrinsic clearance in Sprague-Dawley rat hepatic cytosol at 1 uM; assay type: ADME, tissue-based, Liver; procedure, shortened: as §3
[15] = Intrinsic clearance in cynomolgus monkey cryopreserved hepatocytes at 1 uM; assay type: ADME, cell-based, Macaca fascicularis, Hepatocyte
Procedure, shortened: (§4)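 Hepatocyte depletion assay at 2 × 10^6 cells/ml, 37°C, ambient oxygen. Aliquots taken at 0, 15, 30, 60 and 120 min, quenched in ice-cold MeCN containing internal standard, analysed by LC-MS/MS in triplicate. Intrinsic clearance estimated by the substrate depletion method.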

[16] = Intrinsic clearance in human hepatic S9 fraction at 1 uM in presence of NADPH; assay type: ADME, tissue-based, Liver; procedure, shortened: as §3
[17] = Intrinsic clearance in Sprague-Dawley rat hepatic S9 fraction at 1 uM in presence of NADPH; assay type: ADME, tissue-based, Liver; procedure, shortened: as §3
[18] = Drug metabolism in Sprague-Dawley rat hepatic S9 fraction assessed as 3-(2,4-dioxo-1,2,3,4-tetrahydropyrimidin-5-yloxy)-5-fluoro-N-(thiazol-2-yl)benzamide at 25 uM by LC-MS/MS analysis; assay type: ADME, Liver; conditions: s9, 25 µM
[19] = Inhibition of group 2 mGluR (unknown origin); set-up: species or system Homo sapiens
[20] = system: Plasma; assay: Drug metabolism in Sprague-Dawley rat plasma assessed as hydroxylated thiazole metabolite formation at 56.6 mg/kg, ip single dose by LC-MS/MS analysis; assay type: ADME, organism-based; set-up: dose 56.6 mg/kg, route intraperitoneal; conditions: in vivo; procedure, shortened: as §2
[21] = Drug metabolism in Sprague-Dawley rat cryopreserved hepatocytes assessed as hydroxylated pyrimidine metabolite formation at 25 uM by LC-MS/MS analysis in presence of 1-ABT pan-450 inactivator; assay type: ADME, cell-based, Hepatocyte
Procedure, shortened: (§5)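 Pooled cryopreserved hepatocytes (2 × 10^6 cells/ml) in Krebs-Henseleit buffer, 25 µM substrate, 37°C for 4 h. Rat donors were 14 males, cynomolgus 4 males, human 20 mixed gender. Cells precipitated with 2 volumes MeCN, centrifuged at 4°C; supernatant dried under nitrogen, reconstituted in 15% aqueous MeCN for LC-MS.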

[22] = Effective half life in Sprague-Dawley rat at 1 mg/kg, iv administered as single dose; assay type: ADME, organism-based; set-up: dose 1 mg/kg, route intravenous; conditions: in vivo
Procedure, shortened: (§6)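 Cannulated male Sprague-Dawley rats dosed at 1 mg/kg through a jugular catheter in 10% ethanol/70% PEG400/20% saline. Carotid blood drawn at 0.033 to 24 h into chilled EDTA tubes; plasma stored at -80°C. Parameters derived by noncompartmental analysis.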

[23] = Drug metabolism in Sprague-Dawley rat hepatic S9 fraction assessed as 3-fluoro-N-(4-methylthiazol-2-yl)-5-(6-oxo-1,6-dihydropyrimidin-5-yloxy)benzamide at 25 uM by LC-MS/MS analysis; assay type: ADME, Liver; conditions: s9, 25 µM
[24] = Drug metabolism in human cryopreserved hepatocytes assessed as 3-(2,4-dioxo-1,2,3,4-tetrahydropyrimidin-5-yloxy)-5-fluoro-N-(thiazol-2-yl)benzamide at 25 uM by LC-MS/MS analysis; assay type: ADME, cell-based, Hepatocyte; procedure, shortened: as §5
[25] = system: Plasma; assay: Drug metabolism in Sprague-Dawley rat plasma assessed as hydroxylated pyrimidine metabolite formation at 56.6 mg/kg, ip single dose by LC-MS/MS analysis; assay type: ADME, organism-based; set-up: dose 56.6 mg/kg, route intraperitoneal; conditions: in vivo; procedure, shortened: as §2
[26] = Intrinsic clearance in human cryopreserved hepatocytes at 1 uM; assay type: ADME, cell-based, Hepatocyte; procedure, shortened: as §4
[27] = Drug metabolism in human cryopreserved hepatocytes assessed as hydroxylated pyrimidine metabolite formation at 25 uM by LC-MS/MS analysis in presence of 1-ABT pan-450 inactivator; assay type: ADME, cell-based, Hepatocyte; procedure, shortened: as §5
[28] = Plasma clearance in cynomolgus monkey at 1 mg/kg, iv administered as single dose; assay type: ADME, organism-based, Macaca fascicularis; set-up: dose 1 mg/kg, route intravenous
Procedure, shortened: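 Male cynomolgus monkeys (n = 2, about 3 kg) given 1 mg/kg i.v. via the saphenous vein in 10% ethanol/60% PEG400/30% isotonic saline. Femoral blood sampled from 0.033 to 24 h into chilled EDTA tubes; plasma kept at -80°C.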

[29] = Volume of distribution at steady state in Sprague-Dawley rat at 1 mg/kg, iv administered as single dose; assay type: ADME, organism-based; set-up: dose 1 mg/kg, route intravenous; conditions: in vivo, read-out: Vdss; procedure, shortened: as §6
[30] = Drug metabolism in cynomolgus monkey hepatic S9 fraction assessed as 3-fluoro-N-(4-methylthiazol-2-yl)-5-(6-oxo-1,6-dihydropyrimidin-5-yloxy)benzamide at 1 uM by LC-MS/MS analysis; assay type: ADME, Macaca fascicularis, Liver; conditions: s9, 1 µM
[31] = Plasma clearance in Sprague-Dawley rat at 1 mg/kg, iv administered as single dose; assay type: ADME, organism-based; set-up: dose 1 mg/kg, route intravenous; procedure, shortened: as §6
[32] = Inhibition of group 3 mGluR (unknown origin); set-up: species or system Homo sapiens
[33] = Intrinsic clearance in Sprague-Dawley rat hepatic S9 fraction at 1 uM; assay type: ADME, tissue-based, Liver; procedure, shortened: as §3
[34] = Inhibition of group 1 mGluR (unknown origin); set-up: species or system Homo sapiens
[35] = Drug metabolism in Sprague-Dawley rat cryopreserved hepatocytes assessed as hydroxylated thiazole metabolite formation at 25 uM by LC-MS/MS analysis in presence of 1-ABT pan-450 inactivator; assay type: ADME, cell-based, Hepatocyte; procedure, shortened: as §5
[36] = Intrinsic clearance in human hepatic cytosol at 1 uM; assay type: ADME, tissue-based, Liver; procedure, shortened: as §3
[37] = Drug metabolism in human cryopreserved hepatocytes assessed as hydroxylated thiazole metabolite formation at 25 uM by LC-MS/MS analysis in presence of 1-ABT pan-450 inactivator; assay type: ADME, cell-based, Hepatocyte; procedure, shortened: as §5
[38] = Intrinsic clearance in Sprague-Dawley rat cryopreserved hepatocytes at 1 uM; assay type: ADME, cell-based, Hepatocyte; procedure, shortened: as §4
[39] = Drug metabolism in human hepatic S9 fraction assessed as 3-fluoro-N-(4-methylthiazol-2-yl)-5-(6-oxo-1,6-dihydropyrimidin-5-yloxy)benzamide at 1 uM by LC-MS/MS analysis; assay type: ADME, Liver; conditions: s9, 1 µM
[40] = Drug metabolism in human cryopreserved hepatocytes assessed as 3-fluoro-N-(4-methylthiazol-2-yl)-5-(6-oxo-1,6-dihydropyrimidin-5-yloxy)benzamide at 25 uM by LC-MS/MS analysis; assay type: ADME, cell-based, Hepatocyte; procedure, shortened: as §5
[41] = Intrinsic clearance in cynomolgus monkey hepatic S9 fraction at 1 uM; assay type: ADME, tissue-based, Macaca fascicularis, Liver; procedure, shortened: as §3
[42] = Drug metabolism in cynomolgus monkey hepatic S9 fraction assessed as 3-(2,4-dioxo-1,2,3,4-tetrahydropyrimidin-5-yloxy)-5-fluoro-N-(thiazol-2-yl)benzamide at 1 uM by LC-MS/MS analysis; assay type: ADME, Macaca fascicularis, Liver; conditions: s9, 1 µM

Drug metabolism [1]: metabolite_detected | Drug metabolism [2]: metabolite_detected | Retention_time [3]: 12.55 min | Drug metabolism [4]: metabolite_detected | Drug metabolism [5]: metabolite_not_detected | Drug metabolism [6]: metabolite_not_detected | Drug metabolism [7]: metabolite_detected | Drug metabolism [8]: metabolite_not_detected | Drug metabolism [9]: metabolite_detected | Drug metabolism [10]: metabolite_not_detected | Drug metabolism [11]: metabolite_detected
Structure (SMILES): Cc1csc(NC(=O)c2cc(F)cc(Oc3cnc[nH]c3=O)c2)n1

Drug metabolism [12]: metabolite_detected | CLint at 1 µM [13]: 37 mL/min/kg | CLint at 1 µM [14]: 16 mL/min/kg | CLint at 1 µM [15]: 194 mL/min/kg | CLint at 1 µM [16]: 15 mL/min/kg | CLint at 1 µM [17]: 54 mL/min/kg | Drug metabolism [18]: metabolite_detected | IC50 [19]: ≥ 10 µM | Drug metabolism [20]: metabolite_detected | Drug metabolism [21]: metabolite_not_detected | half-life [22]: < 15 min | Retention_time [3]: 14.5 min | Drug metabolism [23]: metabolite_detected | Drug metabolism [24]: metabolite_detected | Drug metabolism [25]: metabolite_detected | CLint at 1 µM [26]: 6.9 mL/min/kg | Drug metabolism [27]: metabolite_not_detected | clearance [28]: 24 mL/min/kg | Vd [29]: 0.81 L/kg | Drug metabolism [30]: metabolite_detected | clearance [31]: 43 mL/min/kg | IC50 [32]: ≥ 10 µM | CLint at 1 µM [33]: 25 mL/min/kg | IC50 [34]: ≥ 10 µM | Drug metabolism [35]: metabolite_not_detected | CLint at 1 µM [36]: 3.7 mL/min/kg | Drug metabolism [37]: metabolite_not_detected | CLint at 1 µM [38]: 96 mL/min/kg | Drug metabolism [39]: metabolite_detected | Drug metabolism [40]: metabolite_detected | CLint at 1 µM [41]: 34 mL/min/kg | Drug metabolism [42]: metabolite_detected
Structure (SMILES): Cc1csc(NC(=O)c2cc(F)cc(Oc3cncnc3)c2)n1
